Here are results for three compounds from article PMC5071636 (Acta Pharmaceutica Sinica. B, 2016).

One data set concerns eEF2K in cells. The conditions noted are these: cited from earlier work.
For data set [1], the system named is eEF2 phosphorylation in MDA-MB-453 cells. The data set can be described thus: Western blot of phospho-eEF2. Type of data set: cell-based, human. In short, it runs like this:
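MDA-MB-453 grown in L15 with 10% FBS, 1 mmol/L pyruvate, 0.5 mg/mL geneticin, no CO2. Seeded at 2×10^5 cells/well; 24 h later given test compound at several concentrations for 6 h. Lysed in 2× SDS loading buffer, 95 °C 10 min, on 10% gels to PVDF, milk-blocked. Probed overnight at 4 °C for phospho-eEF2 Thr56 and eEF2, β-actin loading control. Fluorescent secondary read-out. Three independent experiments in duplicate, mean ±SEM.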
For orientation: In western blotting, separated proteins are transferred to a membrane and probed.

For data set [2], the system named is eEF2 phosphorylation in H1299 cells. The data set can be described thus: Western blot of phospho-eEF2 in H1299 cells. The conditions noted are these: 6 h treatment. Type of data set: cell-based, human.
The subject of data set [3] is eEF2 phosphorylation in HCT116 cells. The data set can be described thus: Western blot of phospho-eEF2 in HCT116 cells. It counts as cell-based, human. The conditions noted are these: 6 h treatment.
Another data set relates to cells. The conditions noted are these: at high concentrations; cited from earlier work.
Another data set has as its system eEF2K. The note with it: cited from earlier work.

Take `CCn1c(=O)c2cc(C(N)=O)c(N)nc2n(C2CC2)c1=O` [A484954]: the “potency on eEF2K in cells” value in the data set on eEF2K in cells is “rather low potency”. The “effect on eEF2 phosphorylation (p-eEF2)” value is “capable of inhibiting eEF2 phosphorylation” in data set [1] (MDA-MB-453 cells, 6 h treatment); “capable of inhibiting eEF2 phosphorylation” in data set [2]; “capable of inhibiting eEF2 phosphorylation” in data set [3]. Besides, in data set [1] (in the cell), the “total protein level of eEF2” value was “not affected”. Besides, the cytotoxicity entry with cells is on record as “cytotoxic at high concentrations”.

Consider `CCCCCCCCCCCCCCCC[n+]1ccn(Cc2ccccc2)c1C.[I-]` [NH125, 1-Benzyl-3-cetyl-2-methylimidazolium iodide], for which the “effect on eEF2 phosphorylation in vivo” value with eEF2K in cells is reported as “promotes eEF2 phosphorylation”. Also, the “effect on eEF2K activity in vitro” value in the data set on eEF2K was “inhibits eEF2K activity”.

For the compound `c1cnc2sccc2c1` [Thieno [2,3-b] pyridine], in the data set on eEF2K in cells, the “inhibitory effects on eEF2K in cells” value is on record as “weak inhibitory effects”.
